# Calls of active or inactive are those of the source. No cut-off for these calls is given here.
# How the values were obtained:
# [1] = tested on: Mycobacterium tuberculosis; assay: Antitubercular activity against Mycobacterium tuberculosis H37Rv assessed as bacterial growth inhibition after 7 days by broth microdilution assay; format: functional; conditions: 168 h, dose 0.03-64 µg/ml, time 7 day
# How it was run: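 Compounds were tested in broth microdilution from 64 downward, incubated 37 °C for 7 days, then resazurin (PrestoBlue) added. MIC is the lowest concentration preventing the blue-to-pink change, run in triplicate, reporting the value obtained at least twice of three.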
# [2] = tested on: Mycobacterium tuberculosis; assay: Antimycobacterial activity against Mycobacterium tuberculosis H37Rv ATCC 27294 assessed as reduction in bacterial growth incubated for […] by broth microdilution assay; format: functional
# [3] = Cytotoxicity against African green monkey vero cells assessed as reduction in cell viability measured after 72 hrs by MTT assay; format: cell-based; conditions: chlorocebus sabaeus
# How it was run: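 Vero cells seeded at ~10³ cells/well and grown 24 h at 37 °C, 5% CO₂, then exposed to compound (100 to 5 mg/l) for 72 h. MTT was added […] for 4 h and formazan dissolved in DMSO. CC50 is the lowest concentration giving 50% viability reduction. Doxorubicin was the positive control, run in triplicate.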
# [4] = Selectivity index, ratio of CC50 for African green monkey Vero cells to MIC for Antitubercular activity against Mycobacterium tuberculosis H37Rv; format: toxicity; conditions: read-out: Selectivity Index
# How it was run: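 Selectivity index calculated as Vero CC50 (MTT, 72 h) divided by the H37Rv MIC from the resazurin broth microdilution assay.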
# [5] = tested on: Mycobacteroides abscessus; assay: Antimycobacterial activity against Mycobacterium abscessus ATCC 19977 assessed as visible growth inhibition incubated for 16 to 18 hrs; format: functional, organism-based; conditions: time 16-18 hrs
# [6] = tested on: Mycolicibacterium fortuitum; assay: Antimycobacterial activity against Mycobacterium fortuitum ATCC 6841 assessed as visible growth inhibition incubated for 16 to 18 hrs; format: functional, organism-based; conditions: time 16-18 hrs
# Mycobacteroides chelonae = assay: Antimycobacterial activity against Mycobacterium chelonae ATCC 35752 assessed as visible growth inhibition incubated for 16 to 18 hrs; format: functional, organism-based; conditions: time 16-18 hrs
# [7] = tested on: Mycobacterium tuberculosis; assay: Antimycobacterial activity against Mycobacterium tuberculosis H37Rv assessed as reduction in CFU at 10 times MIC concentration measured up to 6 days by time kill assay; format: functional, organism-based; conditions: time day <=6
# How it was run: (§1)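 Time-kill: H37Rv at ~10⁵ CFU/mL in 96-well plates with compound at 1x or 10x MIC, 37 °C for 6 days. At time-points, samples were serially two-fold diluted in normal saline and plated on 7H11 agar with OADC. Colonies were counted after […] at 37 °C, and CFU/mL was plotted against time with and without compound.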
# [8] = tested on: Mycobacterium tuberculosis; assay: Antimycobacterial activity against Mycobacterium tuberculosis H37Ra; format: functional
# [9] = tested on: Mycobacterium tuberculosis; assay: Antimycobacterial activity against Mycobacterium tuberculosis H37Rv assessed as reduction in CFU at MIC concentration measured up to 6 days by time kill assay; format: functional, organism-based; conditions: time day <=6; how it was run: as §1
SMILES,MIC [1] [µg/mL],MIC [2] [µg/mL],CC50 at 72 h [3] [µg/mL],selectivity ratio [4],Activity [5],Activity [6],Activity (Mycobacteroides chelonae),Activity [7],MIC [8] [µg/mL],Activity [9]
CCOC(=O)c1cc(/C=C/c2c(Cl)cncc2Cl)on1,0.18,0.5,–,–,–,–,–,–,–,–
COC(=O)c1cc(-c2cccc(NC(=O)c3ccc(/C=C/C(=O)c4ccc(Cl)cc4)cc3)c2)on1,0.12,0.12,> 50,> 416,inactive,inactive,inactive,–,–,–
COC(=O)c1cc(-c2cccc(NC(=O)c3ccc(/C=C/C(=O)c4ccc(F)cc4F)cc3)c2)on1,0.12,0.12,> 40,> 333,inactive,inactive,inactive,–,–,–
COC(=O)c1cc(-c2cccc(NC(=O)c3ccc(/C=C/C(=O)c4ccc(N5CCOCC5)cc4)cc3)c2)on1,0.5,5,> 20,> 40,inactive,inactive,inactive,–,–,–
COC(=O)c1cc(-c2cccc(NC(=O)c3ccc(/C=C/C(=O)c4ccc(CC(C)C)cc4)cc3)c2)on1,0.12,0.12,> 10,> 84,inactive,inactive,inactive,–,–,–
CC[C@@H](CO)NCCN[C@@H](CC)CO [ETHAMBUTOL],1,1,–,–,–,–,–,–,–,–
COC(=O)c1cc(-c2cccc(NC(=O)c3ccc(/C=C/C(=O)c4cccc(Cl)c4)cc3)c2)on1,0.25,0.25,> 2.5,> 10,inactive,inactive,inactive,–,–,–
NNC(=O)c1ccncc1 [ISONIAZID],0.03,0.03,–,–,–,–,–,–,–,–
CCCOc1ccc(C(=O)/C=C/c2ccc(C(=O)Nc3cccc(-c4cc(C(=O)OC)no4)c3)cc2)cc1,0.12,0.12,> 40,> 320,inactive,inactive,inactive,Active,–,–
COC(=O)c1cc(-c2cccc(NC(=O)c3ccc(/C=C/C(=O)c4ccc(C)cc4)cc3)c2)on1,0.5,5,> 80,> 160,inactive,inactive,inactive,–,–,–
COC(=O)c1cc(-c2cccc(NC(=O)c3ccc(/C=C/C(=O)c4ccc(OC)cc4OC)cc3)c2)on1,0.25,0.25,> 50,> 200,inactive,inactive,inactive,–,–,–
COc1cc(/C=C/c2cc(/C=C/c3ccc(OC)c(OC)c3)no2)ccc1O,–,–,–,–,–,–,–,–,0.09,–
CCOc1ccc(C(=O)/C=C/c2ccc(C(=O)Nc3cccc(-c4cc(C(=O)OC)no4)c3)cc2)cc1,0.25,0.25,> 40,> 160,inactive,inactive,inactive,Active,–,Active
COC(=O)c1cc(-c2ccc(NC(=O)c3ccc(/C=C/C(=O)c4ccc(Cl)cc4)cc3)cc2)on1,0.06,0.06,> 80,> 1330,inactive,inactive,inactive,–,–,–
COC(=O)c1cc(-c2cccc(NC(=O)c3ccc(/C=C/C(=O)c4ccccc4Cl)cc3)c2)on1,0.25,0.25,> 25,> 100,inactive,inactive,inactive,–,–,–
COC(=O)c1cc(-c2cccc(NC(=O)c3ccc(/C=C/C(=O)c4ccc(Cl)cc4Cl)cc3)c2)on1,0.5,0.5,> 40,> 80,inactive,inactive,inactive,–,–,–
CN[C@@H]1[C@H](O[C@H]2[C@H](O[C@H]3[C@H](O)[C@@H](O)[C@H](N=C(N)N)[C@@H](O)[C@@H]3N=C(N)N)O[C@@H](C)[C@]2(O)C=O)O[C@@H](CO)[C@H](O)[C@H]1O [STREPTOMYCIN],0.5,2,–,–,–,–,–,–,–,–
COC(=O)c1cc(-c2cccc(NC(=O)c3ccc(/C=C/C(=O)c4ccccc4C)cc3)c2)on1,0.25,0.25,> 25,> 100,inactive,inactive,inactive,–,–,–
CO[C@H]1/C=C/O[C@@]2(C)Oc3c(C)c(O)c4c(O)c(c(/C=N/N5CCN(C)CC5)c(O)c4c3C2=O)NC(=O)/C(C)=C\C=C\[C@H](C)[C@H](O)[C@@H](C)[C@@H](O)[C@@H](C)[C@H](OC(C)=O)[C@@H]1C [RIFAMPIN],0.03,0.06,–,–,–,–,–,–,–,–
COC(=O)c1cc(-c2cccc(NC(=O)c3ccc(/C=C/C(=O)c4ccc(OC)c([N+](=O)[O-])c4)cc3)c2)on1,1,–,> 40,> 40,inactive,inactive,inactive,–,–,–
COC(=O)c1cc(-c2cccc(NC(=O)c3ccc(/C=C/C(=O)c4cccc(Br)c4)cc3)c2)on1,4,–,> 100,> 25,inactive,inactive,inactive,–,–,–
COC(=O)c1cc(-c2cccc(NC(=O)c3ccc(/C=C/C(=O)c4ccc([N+](=O)[O-])cc4)cc3)c2)on1,2,–,> 20,> 10,inactive,inactive,inactive,–,–,–
COC(=O)c1cc(-c2cccc(NC(=O)c3ccc(/C=C/C(=O)c4cc(OC)c(OC)c(OC)c4)cc3)c2)on1,1,–,> 50,> 50,inactive,inactive,inactive,–,–,–
CCOC(=O)c1cc(-c2cccc(NC(=O)c3ccc(/C=C/C(=O)c4ccc(Cl)cc4)cc3)c2)on1,0.5,0.5,> 80,> 160,inactive,inactive,inactive,–,–,–

# — ChEMBL document CHEMBL4823271, “Synthesis and structure-activity relationship of new chalcone linked 5-phenyl-3-isoxazolecarboxylic acid methyl esters potentially active against drug resistant Mycobacterium tuberculosis” (Eur J Med Chem, 2021)
